Results: ChEMBL document CHEMBL2016528, “Synthesis and biological evaluation of bifendate-chalcone hybrids as a new class of potential P-glycoprotein inhibitors” (Bioorg Med Chem, 2012)
Calls of active or inactive are those of the source. The calls are words filed in the database; no cut-off is given here.

Columns and labels:
K562 [1] = assay: Cytotoxicity against human K562 cells after 72 hrs by MTS assay; format: cell-based; details: K562, 72 h
How it was run: (§1)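 Cells (1×10⁴/well) seeded and grown 24 h, then exposed to a range of compound concentrations for 72 h at 37 °C, 5% CO₂. MTS added for 3 h, absorbance read at 490 nm. IC50 = concentration giving 50% growth decrease, taken from dose–response curves; mean of triplicate experiments. K562/A02 is the adriamycin-induced P-gp-overexpressing subline.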

K562/A02 [2] = assay: Growth inhibition of human K562/A02 cells at 3.5 uM after 72 hrs by MTS assay; format: functional, cell-based
How it was run: (§2)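 ADR at 3.5 µM (K562/A02) or 0.2 µM (K562), alone or combined with compound at 2.5, 5 or 10 µM, for 72 h. Survival measured by MTS and given as percent growth of untreated control. Mean ± S.D. of three independent experiments; statistics versus ADR alone.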

P-glycoprotein (P-gp) = assay: Ratio of IC50 for human K562/A02 cells overexpress P-gp to IC50 for human K562 cells; format: cell-based; details: K562/A02 cells overexpressing P-gp and parental K562 cells, read-out: Ratio IC50
K562 [3] = assay: Growth inhibition of human K562 cells at 0.2 uM after 72 hrs by MTS assay; format: functional, cell-based; how it was run: as §2
[4] = Cytotoxicity against human K562/A02 cells overexpress P-gp after 72 hrs by MTS assay; format: ADME, cell-based; details: K562/A02, 72 h; how it was run: as §1
K562 [5] = assay: Induction of rhodamine-123 accumulation in human K562 cells preincubated for 1 hr prior rhodamine 123 addition measured after 30 mins by flow cytometry relative to control; format: functional, cell-based
How it was run: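 Cells (1×10⁶) pre-incubated with compound or 0.1% DMSO vehicle at 37 °C for 1 h. Rhodamine 123 then added to 0.5 µM for 30 min. Cell-associated fluorescence read by flow cytometry. Fold change = fluorescence divided by that of DMSO control cells; mean ± S.D. of three independent experiments.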

[6] = Growth inhibition of human K562/A02 cells at 10 uM after 72 hrs by MTS assay; format: cell-based; details: read-out: GI
How it was run: (§3)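 K562 and K562/A02 cells given compound alone at 10 µM for 72 h. Survival measured by MTS and expressed as percent of untreated control. Three independent experiments.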

[7] = Down regulation of P-gp level in human K562/A02 cells at 10 uM after 72 hrs by Western blotting analysis; format: functional, cell-based
[8] = Down regulation of P-gp mRNA level in human K562/A02 cells at 10 uM after 72 hrs by RT-PCR analysis; format: functional, cell-based
[9] = target: T1, ATP-dependent translocase ABCB1 (Homo sapiens, UniProt P08183); assay: Inhibition of P-glycoprotein in human K562/A02 cells assessed as potentiation of adriamycin-induced cytotoxicity at 2.5 to 10 uM after 72 hrs by MTS assay; format: cell-based; details: k562/a02, 72 h; how it was run: as §2
[10] = Growth inhibition of human K562 cells at 10 uM after 72 hrs by MTS assay; format: cell-based; details: read-out: GI; how it was run: as §3
[11] = Effect on P-gp ATPase activity assessed as relative light units at 200 uM by P-gp-GloTM assay
How it was run: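 P-gp ATPase measured by luminescence of remaining ATP; RLU inversely related to ATPase activity. Means of three separate experiments; Student's t test against untreated.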

K562/A02 [12] = assay: Inhibition of Pgp-mediated rhodamine 123 efflux in human K562/A02 cells assessed as intracellular rhodamine 123 accumulation at 3.3 uM preincubated for 30 mins measured after 60 mins by fluorescence microscopy relative to control; format: cell-based
How it was run: (§4)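 Efflux assay: K562/A02 cells incubated 30 min with 0.5 µM rhodamine 123 plus compound (0.33, 3.3 or 10 µM). Cells washed twice with PBS, resuspended in medium and left 60 min at 37 °C to efflux dye. Retained dye viewed by fluorescence microscopy, with flow cytometry in parallel; 0.1% DMSO as vehicle control.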

[13] = target: T1, ATP-dependent translocase ABCB1; assay: Inhibition of P-glycoprotein in human K562/A02 cells assessed as potentiation of adriamycin-induced cytotoxicity at 10 uM preincubated for 24 hrs followed by washout addition of adriamycin at 12 hrs post washout measured after 72 hrs by MTS assay (reference value: 54.11 uM); format: cell-based; details: k562/a02, 72 h
How it was run: (§5)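 K562/A02 cells (1×10⁵/well) cultured overnight, then treated with 10 µM compound for 24 h. Washed three times with PBS and moved to compound-free medium. ADR at various concentrations added 0, 6, 12 or 24 h after removal, then 72 h further incubation. Read by MTS at 490 nm; ADR IC50 derived; mean ± S.E. of triplicates.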

[14] = target: T1, ATP-dependent translocase ABCB1; assay: Inhibition of P-glycoprotein in human K562/A02 cells assessed as potentiation of adriamycin-induced cytotoxicity at 10 uM preincubated for 24 hrs followed by washout addition of adriamycin at 6 hrs post washout measured after 72 hrs by MTS assay (reference value: 35.15 uM); format: cell-based; details: k562/a02, 72 h; how it was run: as §5
[15] = target: T1, ATP-dependent translocase ABCB1; assay: Inhibition of P-glycoprotein in human K562/A02 cells assessed as potentiation of adriamycin-induced cytotoxicity by measuring survival rate at 2.5 uM after 72 hrs by MTS assay (reference value: 95%); format: cell-based; details: k562/a02, 72 h; how it was run: as §2
[16] = target: T1, ATP-dependent translocase ABCB1; assay: Inhibition of P-glycoprotein in human K562/A02 cells assessed as potentiation of adriamycin-induced cytotoxicity at 10 uM preincubated for 24 hrs followed by washout addition of adriamycin at 24 hrs post washout measured after 72 hrs by MTS assay (reference value: 51.67 uM); format: cell-based; details: k562/a02, 72 h; how it was run: as §5
[17] = Effect on P-gp ATPase activity assessed as relative light units at 40 uM by P-gp-GloTM assay (reference value: 242328 +/- 1398 RLU)
[18] = target: T1, ATP-dependent translocase ABCB1; assay: Inhibition of P-glycoprotein in human K562/A02 cells assessed as potentiation of adriamycin-induced cytotoxicity by measuring survival rate at 5 uM after 72 hrs by MTS assay (reference value: 95%); format: cell-based; details: k562/a02, 72 h; how it was run: as §2
[19] = target: T1, ATP-dependent translocase ABCB1; assay: Inhibition of P-glycoprotein in human K562/A02 cells assessed as potentiation of adriamycin-induced cytotoxicity by measuring survival rate at 10 uM after 72 hrs by MTS assay (reference value: 95%); format: cell-based; details: k562/a02, 72 h
K562 [20] = assay: Potentiation of adriamycin-induced cytotoxicity against human K562 cells at 2.5 to 10 uM after 72 hrs by MTS assay; format: functional, cell-based; how it was run: as §2
[21] = target: T1, ATP-dependent translocase ABCB1; assay: Inhibition of P-glycoprotein in human K562/A02 cells assessed as potentiation of adriamycin-induced cytotoxicity at 10 uM preincubated for 24 hrs followed by washout before addition of adriamycin measured after 72 hrs by MTS assay (reference value: 33.59 uM); format: cell-based; details: k562/a02, 72 h; how it was run: as §5
[22] = Cytotoxicity against human K562/A02 cells assessed as survival rate at 10 uM after 72 hrs by MTS assay; format: cell-based; details: read-out: Activity; how it was run: as §3
K562/A02 [23] = assay: Inhibition of Pgp-mediated rhodamine 123 efflux in human K562/A02 cells assessed as intracellular rhodamine 123 accumulation preincubated for 30 mins measured after 60 mins by fluorescence microscopy relative to control; format: cell-based; how it was run: as §4

T1 sequence (P08183 whole entry): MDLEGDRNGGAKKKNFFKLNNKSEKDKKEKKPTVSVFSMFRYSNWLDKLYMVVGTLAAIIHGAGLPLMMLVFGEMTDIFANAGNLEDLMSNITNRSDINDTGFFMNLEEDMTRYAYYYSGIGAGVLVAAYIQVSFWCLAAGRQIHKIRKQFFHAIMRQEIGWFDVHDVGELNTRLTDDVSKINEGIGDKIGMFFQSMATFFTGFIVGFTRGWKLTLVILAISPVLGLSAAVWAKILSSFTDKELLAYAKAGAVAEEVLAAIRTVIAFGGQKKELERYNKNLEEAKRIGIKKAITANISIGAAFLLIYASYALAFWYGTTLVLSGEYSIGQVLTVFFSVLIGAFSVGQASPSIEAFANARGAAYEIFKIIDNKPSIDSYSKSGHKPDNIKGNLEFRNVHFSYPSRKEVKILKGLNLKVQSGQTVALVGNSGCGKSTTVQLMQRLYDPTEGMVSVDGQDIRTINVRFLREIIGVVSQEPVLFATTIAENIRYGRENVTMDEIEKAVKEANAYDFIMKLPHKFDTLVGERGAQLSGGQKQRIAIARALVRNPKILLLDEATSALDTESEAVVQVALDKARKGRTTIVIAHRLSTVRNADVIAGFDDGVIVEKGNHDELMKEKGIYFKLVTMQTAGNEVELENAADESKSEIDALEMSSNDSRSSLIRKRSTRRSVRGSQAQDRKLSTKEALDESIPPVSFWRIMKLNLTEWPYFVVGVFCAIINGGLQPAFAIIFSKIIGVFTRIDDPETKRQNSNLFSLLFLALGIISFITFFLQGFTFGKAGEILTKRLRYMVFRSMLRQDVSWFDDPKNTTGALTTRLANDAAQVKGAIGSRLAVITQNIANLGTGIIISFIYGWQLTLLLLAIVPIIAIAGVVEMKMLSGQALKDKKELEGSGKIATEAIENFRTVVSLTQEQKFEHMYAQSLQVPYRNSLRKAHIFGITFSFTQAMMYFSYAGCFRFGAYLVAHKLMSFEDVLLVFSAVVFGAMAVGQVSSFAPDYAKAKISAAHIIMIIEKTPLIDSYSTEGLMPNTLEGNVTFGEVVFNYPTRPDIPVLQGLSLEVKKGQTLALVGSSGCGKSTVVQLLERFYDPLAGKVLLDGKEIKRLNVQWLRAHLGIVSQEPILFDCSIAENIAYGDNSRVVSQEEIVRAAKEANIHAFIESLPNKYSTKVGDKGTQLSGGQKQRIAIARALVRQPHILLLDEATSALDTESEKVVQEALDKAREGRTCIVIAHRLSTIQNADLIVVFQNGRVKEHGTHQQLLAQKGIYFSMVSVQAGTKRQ

Row | Compound | IC50 (K562 [1]) | IC50 [4] | Activity (K562 [5]) | inhibition at 72 h, 10 µM [6] | inhibition at 72 h, 10 µM [10] | further results
1 | COc1cccc2c1C(=O)c1c(O)c3c(c(O)c1C2=O)C[C@@](O)(C(=O)CO)C[C@@H]3O[C@H]1C[C@H](N)[C@H](O)[C@H](C)O1 [DOXORUBICIN] | 0.43 µM | 46.7 µM | – | – | – | growth inhibition (GI) (K562/A02 [2]): inactive; selectivity ratio (P-glycoprotein (P-gp)): 108; growth inhibition (GI) (K562 [3]): inactive
2 | COC(=O)c1cc(OC)c2c(c1-c1c(/C=C/C(=O)c3ccccc3OC)cc(OC)c3c1OCO3)OCO2 | > 200 µM | > 200 µM | inactive | < 10% | < 10% | Activity [7]: inactive; Activity [8]: inactive; inhibition (INH) [9]: Active
3 | COC(=O)c1cc(OC)c2c(c1-c1c(/C=C(\C#N)C(=O)c3ccc(OC)cc3)cc(OC)c3c1OCO3)OCO2 | > 100 µM | 37.2 µM | – | – | – | –
4 | COC(=O)c1cc(OC)c2c(c1-c1c(/C=C/C(=O)c3ccc(O)cc3)cc(OC)c3c1OCO3)OCO2 | > 100 µM | > 100 µM | – | – | – | –
5 | COC(=O)c1cc(OC)c2c(c1-c1c(/C=C(\C#N)C(=O)c3ccc(C)cc3)cc(OC)c3c1OCO3)OCO2 | 61.3 µM | 48.4 µM | – | – | – | –
6 | COC(=O)c1cc(OC)c2c(c1-c1c(/C=C/C(=O)c3ccc([N+](=O)[O-])cc3)cc(OC)c3c1OCO3)OCO2 | 73.4 µM | > 100 µM | – | – | – | –
7 | COC(=O)c1cc(OC)c2c(c1-c1c(/C=C/C(=O)c3cc(OC)ccc3OC)cc(OC)c3c1OCO3)OCO2 | > 200 µM | > 200 µM | inactive | < 10% | < 10% | Activity [7]: inactive; Activity [8]: inactive; inhibition (INH) [9]: Active
8 | COC(=O)c1cc(OC)c2c(c1-c1c(/C=C/C(=O)c3ccccc3)cc(OC)c3c1OCO3)OCO2 | > 100 µM | > 100 µM | – | – | – | –
9 | COC(=O)c1cc(OC)c2c(c1-c1c(C(=O)OC)cc(OC)c3c1OCO3)OCO2 [BIFENDATE] | > 100 µM | > 100 µM | – | – | – | –
10 | SODIUM ORTHOVANAD | – | – | – | – | – | RLU [11]: 282000
11 | COC(=O)c1cc(OC)c2c(c1-c1c(/C=C/C(=O)c3cc(C)ccc3C)cc(OC)c3c1OCO3)OCO2 | > 200 µM | > 200 µM | inactive | < 10% | < 10% | inhibition (K562/A02 [12]): Active; inhibition (INH) [13]: Active; inhibition (INH) [14]: Active; Activity [15]: 46%; inhibition (INH) [16]: Active; RLU [17]: 271000; Activity [18]: 20%; Activity [7]: inactive; Activity [19]: 5%; Activity (K562 [20]): inactive; Activity [8]: inactive; inhibition (INH) [21]: Active; inhibition (INH) [9]: Active; viability at 72 h, 10 µM [22]: 95%; inhibition (K562/A02 [23]): Dose-dependent effect
12 | COC(=O)c1cc(OC)c2c(c1-c1c(/C=C/C(=O)c3cc(OC)c(OC)c(OC)c3)cc(OC)c3c1OCO3)OCO2 | 172 µM | > 200 µM | inactive | < 10% | < 10% | –
13 | COC(=O)c1cc(OC)c2c(c1-c1c(/C=C/C(=O)c3ccc(OC)cc3)cc(OC)c3c1OCO3)OCO2 | > 100 µM | > 100 µM | – | – | – | –
14 | COc1ccc(CCN(C)CCCC(C#N)(c2ccc(OC)c(OC)c2)C(C)C)cc1OC (stereo not given) | – | – | inactive | < 10% | < 10% | Activity (K562 [20]): inactive; inhibition (INH) [21]: Active
15 | COC(=O)c1cc(OC)c2c(c1-c1c(/C=C(\C#N)C(=O)c3cc(OC)c(OC)c(OC)c3)cc(OC)c3c1OCO3)OCO2 | 60.3 µM | 38.9 µM | – | – | – | –
16 | COC(=O)c1cc(OC)c2c(c1-c1c(/C=C/C(=O)c3ccc(OC)cc3OC)cc(OC)c3c1OCO3)OCO2 | > 100 µM | > 100 µM | – | – | – | –
